Compounds with a hit are over-represented: about 2.9% of the library has one in this group of screens.
E coli RNAP: blocks E. coli RNA polymerase transcription; actives 0.2% (n = 62,000); inhibition, %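 (tested at 10 µM)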; AID 559; P0A8V2; fluorescence transcription assay; in the data active = inhibition above about 20%;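 note: 0% = enzyme without compound and 100% = no enzyme blank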
Hsp90 block: displaces geldanamycin probe from tumor Hsp90; P07900; NCI-N417 lysate Hsp90, Cy3B-geldanamycin FP displacement; inhibition, % at 30 µM; actives 0.35% (n = 64,000); AID 429;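 active = inhibition above 50%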;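 note: 0% = tracer plus lysate wells and 100% = tracer alone without lysate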
Cdc25B block: human M-phase inducer phosphatase 2 inhibition. recombinant Cdc25B, OMFP fluorescence Ex485/Em525. P30305. inhibition, %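 (compounds tested at 10 µM final in the well)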. actives 0.1% (n = 65,000); in the data active = inhibition above about 50%
tolC growth inh: blocks growth of E. coli BW25113 tolC mutant | OD615 | growth inhibition, % at 10 µM (by protocol) | actives 2.2% (n = 65,000) | AID 573;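 active = growth inhibition at or above a cutoff equal to the mean over every tested compound plus 3 SD, cut at about 60% in these data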;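 note: growth measured after 20 h incubation at 37 °C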
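Test system: tolC-deleted E. coli BW25113; medium: LB with kanamycin 50 µg/mL; compound: single-point testing at 10 µM; incubation: 20 h compound exposure of bacteria at 37 °C; signal: OD at 615 nm; evaluation: growth inhibition in percent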
MKP-1 inh: human dual specificity phosphatase 1 inhibition; recombinant MKP-1, OMFP hydrolysis fluorescence; inhibition, %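 (compounds tested at a single concentration somewhere between 10 and 100 µM)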; actives 0.15% (n = 65,000); AID 374;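 active = inhibition above about 50%, limit read from the data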;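 note: 0% = DMSO max control wells and 100% = wells with enzyme stopped by NaOH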
BAP1 block: inhibitors of human BAP1 deubiquitinase | recombinant BAP1, Ub-AMC hydrolysis fluorescence kinetic; stronger effect = lower value | calls only at 20 µM | actives 0.48% (n = 72,000);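 active = activity remaining at or below 50% of control, provided the compound also passes the data quality filters; inactive = the rest, including low values that fail the filters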;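 note: 100% = DMSO wells rate and 0% = substrate alone blank rate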
BAP1 inh confirm: BAP1 (human) enzyme inhibition, confirmed | actives 8% (n = 310) | % of control activity, % at 20 µM | shares compounds with BAP1 block | AID 753 | purified BAP1, Ub-ethyl ester hydrolysis, HPLC; stronger effect = lower value;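 active = percent of control activity at or below 60%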
* = called active by the depositor; i = inactive; ? = inconclusive; . = no result shown; + = active, no number.

SMILES | E coli RNAP | Hsp90 block | Cdc25B block | tolC growth inh | MKP-1 inh | BAP1 block | BAP1 inh confirm
COc1ccc(-c2nnc(SCC(=O)Nc3cccc(Cl)c3)o2)cc1 | 8 | -2 | -1 | 0 | 2 | + | 109
O=C(Nc1ccc(N2CCN(C(=O)c3ccco3)CC2)c(Cl)c1)c1c(F)c(F)c(F)c(F)c1F | 12 | -2 | -8 | 77* | 9 | + | ?
C=CCOC(=O)C(C#N)c1nc2ccccc2nc1N1CCN(Cc2ccc3c(c2)OCO3)CC1 (stereo not drawn) | -3 | -9 | 3 | 40 | -4 | + | 76
O=C(Cc1ccc([N+](=O)[O-])cc1)Nc1cccc(NC(=O)Cc2ccc([N+](=O)[O-])cc2)n1 | . | . | . | . | . | i | .
CC1CC(C)CN(S(=O)(=O)c2ccc(C(=O)N=c3sc4cc(Br)ccc4n3C)cc2)C1 (stereo not drawn) | . | . | . | . | . | i | .
COc1ccc(-n2nc(C(=O)Nc3ccc4c(c3)OCO4)c3c4ccccc4n(C)c3c2=O)cc1 | 4 | 1 | 7 | -11 | 24 | + | 81

Screening results from PubChem.
